Laboratory results from ChEMBL document CHEMBL3272112, “Cycloalkanones. 8. Hypocholesterolemic activity of long-chain ketones related to pentadecanone” (J Med Chem, 1976).

How the values were obtained:
Rattus norvegicus [1] = experiment: Hypocholesterolemic activity in Sprague-Dawley rat assessed as serum cholesterol level at 5 mg/kg/day, po administered via intubation measured on day 4 by Liebermann-Burchard method relative to control; type: functional
Outline: (§1)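 Male Sprague-Dawley rats given compound homogenized in 1% CMC once daily at 11:00 a.m. by oral intubation needle (0.2 cc), doses calculated on weekly body weights; tail-vein blood drawn 24 h after last dose; nonhemolyzed serum (30 μ) assayed by modified Liebermann-Burchard method; N = 8; % of control, mean ± SD; Student's t test.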

Rattus norvegicus [2] = experiment: Hypocholesterolemic activity in Sprague-Dawley rat assessed as serum cholesterol level at 10 mg/kg/day, po administered via intubation measured on day 4 by Liebermann-Burchard method relative to control; type: functional; outline: as §1
Rattus norvegicus [3] = organism: Rattus norvegicus; experiment: Disruption of rat liver cell membrane assessed as unlysed cells at 25 mg per gram of tissue measured at 1 hr (reference value: 90 +/- 4%); type: functional
Outline: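 Rat liver 10% homogenate in 0.25 M sucrose + 0.001 M EDTA, pH 7.2, incubated at 37°C with Hanke's buffer pH 7.2 and drug suspended in 1% CMC (dose as mg drug per g wet liver); turbidity read as absorbance at 660 nm over 0–4 hr, falling absorbance taken as lysis; expressed as % unlysed cells; vehicle 1% CMC control.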

Rattus norvegicus [4] = experiment: Toxicity in Sprague-Dawley rat assessed as increase in body weight at 10 mg/kg/day measured on day 16 (reference value: 195 +/- 16%); type: organism-based; settings: in vivo

SMILES: CCCCCCCCCCCCCCC(C)=O
- Activity (Rattus norvegicus [1]): 74%
- Activity (Rattus norvegicus [2]): 79%
- Activity (Rattus norvegicus [3]): 92%
- Activity (Rattus norvegicus [4]): 228%
